Test [1] addresses T1, Lethal(3)malignant brain tumor-like protein 3 (Homo sapiens, UniProt Q96JM7).
T1 sequence (Q96JM7 whole entry): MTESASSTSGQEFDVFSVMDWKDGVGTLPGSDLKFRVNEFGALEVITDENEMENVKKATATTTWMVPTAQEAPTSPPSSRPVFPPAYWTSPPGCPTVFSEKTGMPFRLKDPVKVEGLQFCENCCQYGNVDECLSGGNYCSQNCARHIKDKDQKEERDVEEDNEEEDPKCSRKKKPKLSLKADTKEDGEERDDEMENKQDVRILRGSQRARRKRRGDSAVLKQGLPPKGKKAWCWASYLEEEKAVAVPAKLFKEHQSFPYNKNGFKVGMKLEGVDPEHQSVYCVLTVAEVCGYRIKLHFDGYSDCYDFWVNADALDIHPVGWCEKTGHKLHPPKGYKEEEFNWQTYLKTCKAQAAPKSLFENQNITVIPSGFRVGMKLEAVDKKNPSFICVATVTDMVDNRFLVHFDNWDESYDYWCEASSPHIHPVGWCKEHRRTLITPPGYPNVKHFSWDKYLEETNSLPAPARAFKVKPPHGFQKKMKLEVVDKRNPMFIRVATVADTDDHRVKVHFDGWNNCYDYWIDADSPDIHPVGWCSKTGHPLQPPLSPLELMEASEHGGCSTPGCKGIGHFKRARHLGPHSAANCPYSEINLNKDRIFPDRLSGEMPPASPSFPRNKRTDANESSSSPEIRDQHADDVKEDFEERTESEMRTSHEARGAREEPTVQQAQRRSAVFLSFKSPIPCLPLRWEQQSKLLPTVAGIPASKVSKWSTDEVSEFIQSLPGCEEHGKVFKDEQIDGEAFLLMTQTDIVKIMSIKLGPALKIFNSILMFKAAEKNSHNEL
In words: Inhibition of L3MBTL3 (unknown origin) after 30 mins by AlphaScreen assay. In a few lines:
(§1)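 AlphaScreen competition with histone peptide. Compounds in 3-fold, 10-point dilutions, top 10 or 30 μM; buffer 20 mM Tris pH 8.0, 25 mM NaCl, 2 mM DTT, 0.05% Tween-20. Protein-peptide mix 30 min RT, then streptavidin donor plus nickel-chelate acceptor beads (GST acceptor beads for GST-tagged PHF23, JARID1A) 30 min RT dark. Protein-free His6-biotin peptide counterscreen.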
(Alpha assays give light when donor and acceptor beads are brought close together.)

Test [2] has as its target Lysine-specific demethylase 5A (Homo sapiens, UniProt P29375). In words: Inhibition of JARID1A (unknown origin) after 30 mins by AlphaScreen assay. The procedure, abridged: (§2)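 AlphaScreen competition with histone peptide. Compounds in 3-fold, 10-point dilutions, top 10 or 30 μM; buffer 20 mM Tris pH 8.0, 25 mM NaCl, 2 mM DTT, 0.05% Tween-20. Protein-peptide mix 30 min RT, then streptavidin donor plus nickel-chelate acceptor beads (GST acceptor beads for GST-tagged PHF23, JARID1A) 30 min RT dark. […] Protein-free His6-biotin peptide counterscreen.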

For test [3], the target named is T1, Lethal(3)malignant brain tumor-like protein 3. In words: Inhibition of L3MBTL3 (unknown origin) using H4K20me2 as substrate after 30 mins by LNCE-TR-FRET assay. On the technique in general: TR-FRET usually uses a lanthanide donor and a delayed reading to cut background.
Test [4] addresses T2, Lethal(3)malignant brain tumor-like protein 4 (Homo sapiens, UniProt Q8NA19).
T2 sequence (Q8NA19 whole entry): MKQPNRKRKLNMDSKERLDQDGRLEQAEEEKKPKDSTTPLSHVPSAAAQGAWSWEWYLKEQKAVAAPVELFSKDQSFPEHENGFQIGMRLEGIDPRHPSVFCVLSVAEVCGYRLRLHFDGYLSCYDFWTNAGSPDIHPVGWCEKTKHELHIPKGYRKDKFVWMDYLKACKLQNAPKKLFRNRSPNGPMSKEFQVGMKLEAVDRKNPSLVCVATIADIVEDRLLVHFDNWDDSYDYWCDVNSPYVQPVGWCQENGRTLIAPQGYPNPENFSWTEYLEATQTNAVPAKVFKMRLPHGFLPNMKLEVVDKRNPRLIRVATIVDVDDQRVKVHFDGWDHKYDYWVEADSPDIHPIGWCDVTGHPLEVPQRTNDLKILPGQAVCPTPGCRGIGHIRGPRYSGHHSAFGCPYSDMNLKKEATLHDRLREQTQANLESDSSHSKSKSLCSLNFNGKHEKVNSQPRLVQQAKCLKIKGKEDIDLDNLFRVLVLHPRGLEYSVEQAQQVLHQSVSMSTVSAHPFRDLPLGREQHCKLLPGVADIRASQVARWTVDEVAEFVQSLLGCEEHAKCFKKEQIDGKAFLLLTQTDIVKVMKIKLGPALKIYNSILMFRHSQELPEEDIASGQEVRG
In words: Inhibition of L3MBTL4 (unknown origin) after 30 mins by AlphaScreen assay. The procedure, abridged: as §1

Test [5] concerns the target T3, Scm-like with four MBT domains protein 1 (Homo sapiens, UniProt Q9UHJ3).
T3 sequence (Q9UHJ3 whole entry): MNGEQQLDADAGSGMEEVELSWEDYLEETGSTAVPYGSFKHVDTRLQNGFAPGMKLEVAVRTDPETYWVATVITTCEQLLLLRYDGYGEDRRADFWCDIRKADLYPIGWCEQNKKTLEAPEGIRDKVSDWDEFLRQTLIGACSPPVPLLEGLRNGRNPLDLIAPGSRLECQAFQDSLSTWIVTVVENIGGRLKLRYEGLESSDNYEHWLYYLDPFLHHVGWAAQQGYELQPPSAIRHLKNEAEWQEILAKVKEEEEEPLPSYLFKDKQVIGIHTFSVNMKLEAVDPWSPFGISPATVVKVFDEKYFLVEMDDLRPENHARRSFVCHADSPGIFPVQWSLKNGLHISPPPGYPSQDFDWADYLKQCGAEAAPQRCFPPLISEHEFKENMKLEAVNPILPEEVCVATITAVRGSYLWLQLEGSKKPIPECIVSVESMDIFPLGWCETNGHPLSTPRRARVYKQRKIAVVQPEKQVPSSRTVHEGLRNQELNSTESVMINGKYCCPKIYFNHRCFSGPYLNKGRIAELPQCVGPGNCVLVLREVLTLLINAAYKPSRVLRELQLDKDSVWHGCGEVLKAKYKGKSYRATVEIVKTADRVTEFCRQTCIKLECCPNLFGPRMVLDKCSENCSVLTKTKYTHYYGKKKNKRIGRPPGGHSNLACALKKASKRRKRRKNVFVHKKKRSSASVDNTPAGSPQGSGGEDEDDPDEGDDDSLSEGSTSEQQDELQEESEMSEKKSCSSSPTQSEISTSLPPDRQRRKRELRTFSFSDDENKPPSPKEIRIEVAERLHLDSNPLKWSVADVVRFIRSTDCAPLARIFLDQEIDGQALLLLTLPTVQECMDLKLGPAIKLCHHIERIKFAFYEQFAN
In words: Inhibition of SFMBT1 (unknown origin) after 30 mins by AlphaScreen assay. In a few lines:
as §2

SMILES strings stand for the structures. A value given as a limit tells only on which side of the number the result lay.

The values below come from ChEMBL document CHEMBL2424619, “Small-molecule ligands of methyl-lysine binding proteins: optimization of selectivity for L3MBTL3” (J Med Chem, 2013).

Lysine-specific demethylase 5A, sequence (P29375 whole entry): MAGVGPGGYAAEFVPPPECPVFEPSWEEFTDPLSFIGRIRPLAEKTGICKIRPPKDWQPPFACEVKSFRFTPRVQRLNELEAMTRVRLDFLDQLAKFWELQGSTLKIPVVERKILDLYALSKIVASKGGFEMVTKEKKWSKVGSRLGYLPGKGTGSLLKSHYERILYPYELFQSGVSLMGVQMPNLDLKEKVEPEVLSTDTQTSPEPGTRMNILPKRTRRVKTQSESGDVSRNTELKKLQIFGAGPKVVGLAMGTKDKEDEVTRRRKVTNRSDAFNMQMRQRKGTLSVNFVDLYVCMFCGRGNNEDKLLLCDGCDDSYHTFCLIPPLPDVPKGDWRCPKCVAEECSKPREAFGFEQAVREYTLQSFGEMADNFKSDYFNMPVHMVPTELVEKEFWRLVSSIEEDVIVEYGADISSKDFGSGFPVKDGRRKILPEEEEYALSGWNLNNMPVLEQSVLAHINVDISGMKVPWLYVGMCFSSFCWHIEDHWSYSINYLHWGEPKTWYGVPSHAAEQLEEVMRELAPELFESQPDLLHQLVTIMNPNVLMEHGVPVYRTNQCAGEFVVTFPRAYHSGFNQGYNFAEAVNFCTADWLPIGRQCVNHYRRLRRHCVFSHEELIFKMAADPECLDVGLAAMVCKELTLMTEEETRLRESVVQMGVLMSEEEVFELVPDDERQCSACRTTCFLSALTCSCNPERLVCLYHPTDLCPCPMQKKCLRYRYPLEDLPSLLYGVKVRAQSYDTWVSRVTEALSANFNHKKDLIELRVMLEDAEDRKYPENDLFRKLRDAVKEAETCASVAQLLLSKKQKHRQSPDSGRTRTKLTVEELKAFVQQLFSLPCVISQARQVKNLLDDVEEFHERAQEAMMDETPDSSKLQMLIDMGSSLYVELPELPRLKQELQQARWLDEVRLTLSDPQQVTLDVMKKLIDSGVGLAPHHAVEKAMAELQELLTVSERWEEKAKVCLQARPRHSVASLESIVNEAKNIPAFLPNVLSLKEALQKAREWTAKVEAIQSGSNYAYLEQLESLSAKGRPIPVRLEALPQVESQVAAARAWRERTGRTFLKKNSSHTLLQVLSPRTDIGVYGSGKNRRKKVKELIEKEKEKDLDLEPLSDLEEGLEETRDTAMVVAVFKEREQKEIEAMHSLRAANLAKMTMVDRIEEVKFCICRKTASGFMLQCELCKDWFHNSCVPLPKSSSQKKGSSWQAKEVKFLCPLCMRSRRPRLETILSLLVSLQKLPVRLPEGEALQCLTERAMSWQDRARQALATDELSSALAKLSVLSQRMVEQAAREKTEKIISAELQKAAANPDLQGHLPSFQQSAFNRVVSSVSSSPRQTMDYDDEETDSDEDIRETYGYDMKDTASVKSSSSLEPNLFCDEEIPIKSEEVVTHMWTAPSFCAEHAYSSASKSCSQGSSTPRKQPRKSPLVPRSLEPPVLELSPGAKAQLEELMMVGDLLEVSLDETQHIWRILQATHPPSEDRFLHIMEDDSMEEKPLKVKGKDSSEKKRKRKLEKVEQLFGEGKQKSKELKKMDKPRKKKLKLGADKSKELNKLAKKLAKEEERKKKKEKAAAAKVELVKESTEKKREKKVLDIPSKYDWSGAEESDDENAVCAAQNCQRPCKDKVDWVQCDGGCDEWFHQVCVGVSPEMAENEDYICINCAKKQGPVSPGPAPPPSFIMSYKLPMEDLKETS

As usually defined, the IC50 is the concentration that inhibits the measured activity by half. A low value points to greater potency in that assay. As to `O=C(c1ccc(C(=O)N2CC(N3CCCC3)C2)cc1)N1CCC(N2CCCC2)CC1`, the IC50 in test [1] was 330 nM; in test [2] it was greater than 10000 nM; in test [3], 300 nM; in test [4] it was greater than 10000 nM; in test [5] it was greater than 10000 nM.

As to `O=C(c1ccc(C(=O)N2CCC(N3CCCC3)CC2)c2ccccc12)N1CCC(N2CCCC2)CC1`, the IC50 is 72 nM in test [1]; greater than 10000 nM in test [2]; 43 nM in test [3]; greater than 10000 nM in test [4]; greater than 10000 nM in test [5].

For `O=C(c1c(F)c(F)c(C(=O)N2CCC(N3CCCC3)CC2)c(F)c1F)N1CCC(N2CCCC2)CC1`, the IC50 in test [1] was 210 nM; in test [2] it was greater than 10000 nM; in test [3], 130 nM; in test [4], greater than 10000 nM; in test [5], greater than 10000 nM.

For `O=C(c1ccc(C(=O)N2CCC(N3CCCC3)CC2)cc1)N1CCC(C2CCCCC2)CC1`, the IC50 in test [1] is 2400 nM; in test [2], greater than 10000 nM; in test [3], 1600 nM; in test [4], greater than 10000 nM; in test [5], greater than 10000 nM.

Turning to `O=C(c1ccc(C(=O)N2CCC(N3CCCC3)CC2)cc1)N1CCC(C2CCCN2)CC1` (stereo not given), the IC50 was 120 nM in test [1]; greater than 10000 nM in test [2]; 92 nM in test [3]; greater than 10000 nM in test [4]; greater than 10000 nM in test [5].

Consider `C[N+]1(C2CCN(C(=O)c3ccc(C(=O)N4CCC(N5CCCC5)CC4)cc3)CC2)CCCC1`, for which the IC50 was 140 nM in test [1]; greater than 10000 nM in test [2]; 81 nM in test [3]; greater than 10000 nM in test [4]; greater than 10000 nM in test [5].

As for `O=C(c1ccc(C(=O)N2CCC(N3CCCC3)CC2)c(-c2ccccc2)c1)N1CCC(N2CCCC2)CC1`, the IC50 is 66 nM in test [1]; greater than 10000 nM in test [2]; 61 nM in test [3]; greater than 10000 nM in test [4]; greater than 10000 nM in test [5].

On to `O=C(c1ccc(C(=O)N2CCC(N3CCCC3)CC2)cc1)N1CCC(C2CCNCC2)CC1`, for which the IC50 was 740 nM in test [1]; greater than 10000 nM in test [2]; 800 nM in test [3]; greater than 10000 nM in test [4]; greater than 10000 nM in test [5].

Turning to `CN(C)C1CCN(C(=O)c2ccc(C(=O)N3CCC(N(C)C)CC3)cc2)CC1`, the IC50 in test [1] was greater than 10000 nM; in test [2], greater than 10000 nM; in test [3] it was 8000 nM; in test [4], greater than 10000 nM; in test [5], greater than 10000 nM.

In the case of `O=C(c1ccc(C(=O)N2CCC(N3CCCC3)CC2)c(NCc2ccccc2)c1)N1CCC(N2CCCC2)CC1`, the IC50 is 39 nM in test [1]; greater than 10000 nM in test [2]; 50 nM in test [3]; greater than 10000 nM in test [4]; greater than 10000 nM in test [5].

`O=C(c1ccc(C(=O)N2CCC(N3CCCC3)CC2)s1)N1CCC(N2CCCC2)CC1`: the IC50 is 96 nM in test [1]; greater than 10000 nM in test [2]; 68 nM in test [3]; greater than 10000 nM in test [4]; greater than 10000 nM in test [5].

In the case of `CCN1Cc2ccc(NC(=O)c3ccc(C(=O)N4CC5CCC(C4)C5N4CCCC4)cc3)cc2C1` (stereo not given), the IC50 is 240 nM in test [1]; greater than 10000 nM in test [2]; 150 nM in test [3]; greater than 10000 nM in test [4]; greater than 10000 nM in test [5].
